Results on 2 compounds are retold here after ChEMBL document CHEMBL2034871, “First-in-class, dual-action, 3,5-disubstituted indole derivatives having human nitric oxide synthase (nNOS) and norepinephrine reuptake inhibitory (NERI) activity for the treatment of neuropathic pain” (J Med Chem, 2012).

In series [1] the target is Mu-type opioid receptor (Homo sapiens) (UniProt P35372). Briefly: Inhibition of mu opioid receptor at 10 uM. The gist of the method:
(§1)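 Broad in vitro receptor binding screen at one concentration, 10 μM. Specific binding taken as total minus nonspecific binding with excess unlabeled ligand. […] A reference compound was run concurrently in each assay.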

The target in series [2] is T1, Muscarinic acetylcholine receptor M1 (Homo sapiens) (UniProt P11229).
T1 sequence (whole entry): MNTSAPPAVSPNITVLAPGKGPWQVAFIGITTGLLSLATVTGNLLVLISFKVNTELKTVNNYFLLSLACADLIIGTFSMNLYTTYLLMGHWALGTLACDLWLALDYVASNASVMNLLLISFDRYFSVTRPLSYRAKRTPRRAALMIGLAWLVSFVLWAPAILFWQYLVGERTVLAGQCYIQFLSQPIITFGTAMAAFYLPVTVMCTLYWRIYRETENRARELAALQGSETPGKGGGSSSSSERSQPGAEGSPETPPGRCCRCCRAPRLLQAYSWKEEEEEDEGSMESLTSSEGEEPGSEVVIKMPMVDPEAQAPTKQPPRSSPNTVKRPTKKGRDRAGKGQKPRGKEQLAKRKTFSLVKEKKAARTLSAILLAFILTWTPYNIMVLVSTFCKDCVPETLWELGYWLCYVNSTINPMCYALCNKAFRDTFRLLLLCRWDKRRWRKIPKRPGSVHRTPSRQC
Description: Inhibition of human muscarinic M1 receptor at 10 uM. In short, it runs like this:
as §1

Series [3] addresses Muscarinic acetylcholine receptor M3 (Homo sapiens) (UniProt P20309). Description: Inhibition of human muscarinic M3 receptor at 10 uM. The gist of the method:
as §1

A short description of series [4]: Inhibition of sigma receptor at 10 uM. The gist of the method: as §1
Series [5] deals with T2, Muscarinic acetylcholine receptor M5 (Homo sapiens) (UniProt P08912).
T2 sequence (whole entry): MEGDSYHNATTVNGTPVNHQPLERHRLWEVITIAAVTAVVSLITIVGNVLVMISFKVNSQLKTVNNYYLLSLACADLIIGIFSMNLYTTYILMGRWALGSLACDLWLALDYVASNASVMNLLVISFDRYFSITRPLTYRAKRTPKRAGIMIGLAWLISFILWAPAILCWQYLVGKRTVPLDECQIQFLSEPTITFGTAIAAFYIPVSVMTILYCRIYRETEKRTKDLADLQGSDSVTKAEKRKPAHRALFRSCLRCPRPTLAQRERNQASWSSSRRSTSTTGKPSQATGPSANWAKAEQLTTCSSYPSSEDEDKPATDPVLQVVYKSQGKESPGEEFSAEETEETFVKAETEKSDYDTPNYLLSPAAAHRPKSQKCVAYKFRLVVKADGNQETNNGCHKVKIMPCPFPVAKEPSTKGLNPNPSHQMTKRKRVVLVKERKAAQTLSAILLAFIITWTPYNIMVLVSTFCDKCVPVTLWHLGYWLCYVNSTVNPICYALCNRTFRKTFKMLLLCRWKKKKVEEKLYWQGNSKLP
Briefly: Inhibition of human muscarinic M5 receptor at 10 uM. In short, it runs like this: as §1

Series [6] addresses T3, Muscarinic acetylcholine receptor M4 (Homo sapiens) (UniProt P08173).
T3 sequence (whole entry): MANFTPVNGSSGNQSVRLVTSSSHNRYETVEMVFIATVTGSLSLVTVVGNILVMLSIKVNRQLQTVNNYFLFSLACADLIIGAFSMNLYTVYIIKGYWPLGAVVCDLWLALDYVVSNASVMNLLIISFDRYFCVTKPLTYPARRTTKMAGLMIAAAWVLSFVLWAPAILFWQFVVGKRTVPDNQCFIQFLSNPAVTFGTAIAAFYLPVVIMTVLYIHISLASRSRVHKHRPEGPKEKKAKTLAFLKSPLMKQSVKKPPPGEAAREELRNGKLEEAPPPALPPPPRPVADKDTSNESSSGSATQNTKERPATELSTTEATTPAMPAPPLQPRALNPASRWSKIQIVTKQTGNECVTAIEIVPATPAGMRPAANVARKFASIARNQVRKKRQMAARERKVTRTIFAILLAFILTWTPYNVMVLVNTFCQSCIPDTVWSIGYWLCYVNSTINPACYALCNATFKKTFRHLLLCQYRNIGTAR
Description: Inhibition of human muscarinic M4 receptor at 10 uM. In short, it runs like this: as §1

Series [7] addresses T4, Muscarinic acetylcholine receptor M2 (Homo sapiens) (UniProt P08172).
T4 sequence (whole entry): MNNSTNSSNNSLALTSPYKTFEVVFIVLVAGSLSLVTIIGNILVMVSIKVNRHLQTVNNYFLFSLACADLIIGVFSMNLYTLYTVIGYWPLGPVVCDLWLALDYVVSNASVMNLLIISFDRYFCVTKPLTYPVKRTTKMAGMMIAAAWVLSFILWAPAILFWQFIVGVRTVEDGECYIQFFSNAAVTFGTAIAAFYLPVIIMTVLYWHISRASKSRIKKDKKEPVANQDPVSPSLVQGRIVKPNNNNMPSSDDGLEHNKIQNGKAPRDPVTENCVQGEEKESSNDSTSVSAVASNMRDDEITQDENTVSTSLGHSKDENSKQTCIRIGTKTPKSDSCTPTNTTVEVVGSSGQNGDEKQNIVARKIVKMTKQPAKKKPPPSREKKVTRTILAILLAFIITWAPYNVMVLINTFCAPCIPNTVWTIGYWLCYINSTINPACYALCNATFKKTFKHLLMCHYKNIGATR
Briefly: Inhibition of human muscarinic M2 receptor at 10 uM. In short, it runs like this: as §1

Series [8] concerns Rattus norvegicus. Description: Antihyperalgesic activity in L5/L6 SNL Sprague-Dawley rat model of […] model assessed as reversal of thermal hyperalgesia at 30 mg/kg, ip measured after 30 mins. It is filed as functional. The note with it: route intraperitoneal. The gist of the method: (§2)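 Sprague-Dawley rats under halothane had L5 and L6 spinal nerves tightly ligated with 4-0 silk distal to the DRG, then recovered singly housed. Drug given intraperitoneally. Mechanical withdrawal threshold and radiant-heat withdrawal latency of the affected hind paw were measured.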

The nature of series [9]: Vasoconstrictive activity in U46619 precontracted human arteries assessed as inhibition of acetylcholine-induced vasorelaxation at 100 uM after 50 mins. The format is tissue-based, Artery. The gist of the method: (§3)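 Human resistance artery rings (~2 mm) from surgical tissue, wire-mounted in myograph baths of Krebs PSS at 37 °C, gassed with 95% O2/5% CO2. […] Compound given 50 min with or without L-arginine, then U46619 preconstriction and ACh curves (1×10⁻¹⁰ to 1×10⁻⁵ M). Responses as % of maximal U46619 contraction.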

In series [10] the test system is Hepatocyte. Description: Metabolic stability in human liver hepatocytes assessed as compound turnover after 120 mins. The note with it: 2 h. It is filed as ADME, cell-based.
Series [11] in a line: Metabolic stability in dog liver hepatocytes assessed as compound turnover after 120 mins. The format is ADME, cell-based, Canis lupus familiaris, Hepatocyte. The note with it: 2 h.
The next series has as its target Cytochrome P450 2C19 (Homo sapiens, UniProt P33261). Briefly: Inhibition of CYP2C19. The format is ADME.
The target of the next series is Cytochrome P450 3A4 (Homo sapiens, UniProt P08684). Briefly: Inhibition of CYP3A4. The format is ADME.
For a further series, the target named is Cytochrome P450 2D6 (Homo sapiens, UniProt P10635). Briefly: Inhibition of CYP2D6. It is filed as ADME.
Series [12] concerns the target Nitric oxide synthase, inducible (Homo sapiens, UniProt P35228). Description: Inhibition of human iNOS expressed in baculovirus-infected insect sf9 cells assessed as conversion of [3H]-L-arginine to [3H]-L-citrulline preincubated for 15 mins with compound measured after 45 mins by scintillation counting.
Another series deals with T5, Cytochrome P450 1A2 (Homo sapiens, UniProt P05177).
T5 sequence (P05177 whole entry): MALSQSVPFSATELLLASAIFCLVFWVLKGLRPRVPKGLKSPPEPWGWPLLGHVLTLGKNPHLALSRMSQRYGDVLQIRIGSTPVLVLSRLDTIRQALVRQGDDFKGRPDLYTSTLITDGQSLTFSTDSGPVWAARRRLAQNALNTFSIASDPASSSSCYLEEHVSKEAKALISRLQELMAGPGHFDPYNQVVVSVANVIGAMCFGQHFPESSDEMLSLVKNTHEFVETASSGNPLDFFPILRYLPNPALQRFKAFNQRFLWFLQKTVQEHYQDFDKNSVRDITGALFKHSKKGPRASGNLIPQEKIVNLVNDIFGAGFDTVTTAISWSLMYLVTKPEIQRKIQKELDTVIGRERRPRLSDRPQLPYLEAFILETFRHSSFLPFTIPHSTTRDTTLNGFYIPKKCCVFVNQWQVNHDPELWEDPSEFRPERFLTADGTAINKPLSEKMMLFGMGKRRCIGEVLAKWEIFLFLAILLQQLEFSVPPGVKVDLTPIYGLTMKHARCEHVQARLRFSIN
Description: Inhibition of CYP1A2. The format is ADME.

For series [13], the system named is Hepatocyte. Briefly: Metabolic stability in rat liver hepatocytes assessed as compound turnover after 120 mins. It is filed as ADME, cell-based. The note with it: 2 h.
Series [14] concerns the target Sodium-dependent noradrenaline transporter (Homo sapiens, UniProt P23975). Briefly: Displacement of [3H]nisoxetine from human NET expressed in CHO cells after 120 mins by scintillation counting. The format is cell-based. The gist of the method: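 Membranes from hNET-transfected CHO cells (20 μg protein) incubated 120 min at 4 °C with 1 nM [3H]nisoxetine in 50 mM Tris-HCl pH 7.4, 120 mM NaCl, 5 mM KCl. Nonspecific binding defined with 1 μM desipramine. Filtered on PEI-soaked GF/B and counted.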
In general terms: Displacement assays read how much labelled ligand stays bound in the presence of the test substance.

For the next series, the target named is Cytochrome P450 2C9 (Homo sapiens, UniProt P11712). Briefly: Inhibition of CYP2C9. The format is ADME.
Series [15] deals with Hepatocyte. Briefly: Metabolic stability in primates liver hepatocytes assessed as compound turnover after 120 mins. The format is ADME, cell-based. The note with it: 2 h.
A short description of series [16]: Vasoconstrictive activity in U46619 precontracted human arteries assessed as inhibition of acetylcholine-induced vasorelaxation at 100 uM after 50 mins in presence of L-arginine. It is filed as tissue-based, Artery. In short, it runs like this: as §3
The subject of series [17] is Rattus norvegicus. Briefly: Antiallodynic activity in L5/L6 SNL Sprague-Dawley rat model of […] model assessed as reversal of mechanical force-induced allodynia at 30 mg/kg, ip measured after 30 mins. It is filed as functional. The note with it: route intraperitoneal. The gist of the method:
as §2

Chain of Cytochrome P450 2C19 (P33261 whole entry): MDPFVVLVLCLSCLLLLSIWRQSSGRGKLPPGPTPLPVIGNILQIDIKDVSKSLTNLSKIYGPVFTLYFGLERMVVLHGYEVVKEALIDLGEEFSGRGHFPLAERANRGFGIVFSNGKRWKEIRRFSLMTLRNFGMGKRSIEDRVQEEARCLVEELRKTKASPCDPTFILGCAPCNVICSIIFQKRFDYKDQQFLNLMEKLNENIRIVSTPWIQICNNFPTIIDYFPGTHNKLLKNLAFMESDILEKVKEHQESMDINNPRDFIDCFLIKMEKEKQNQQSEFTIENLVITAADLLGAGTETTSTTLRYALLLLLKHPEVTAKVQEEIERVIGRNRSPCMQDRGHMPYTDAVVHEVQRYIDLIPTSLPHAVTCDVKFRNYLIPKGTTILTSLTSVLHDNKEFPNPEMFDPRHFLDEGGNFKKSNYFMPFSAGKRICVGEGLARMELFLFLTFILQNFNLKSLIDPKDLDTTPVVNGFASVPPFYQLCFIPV
Chain of Muscarinic acetylcholine receptor M3 (Homo sapiens) (P20309 whole entry, looked up): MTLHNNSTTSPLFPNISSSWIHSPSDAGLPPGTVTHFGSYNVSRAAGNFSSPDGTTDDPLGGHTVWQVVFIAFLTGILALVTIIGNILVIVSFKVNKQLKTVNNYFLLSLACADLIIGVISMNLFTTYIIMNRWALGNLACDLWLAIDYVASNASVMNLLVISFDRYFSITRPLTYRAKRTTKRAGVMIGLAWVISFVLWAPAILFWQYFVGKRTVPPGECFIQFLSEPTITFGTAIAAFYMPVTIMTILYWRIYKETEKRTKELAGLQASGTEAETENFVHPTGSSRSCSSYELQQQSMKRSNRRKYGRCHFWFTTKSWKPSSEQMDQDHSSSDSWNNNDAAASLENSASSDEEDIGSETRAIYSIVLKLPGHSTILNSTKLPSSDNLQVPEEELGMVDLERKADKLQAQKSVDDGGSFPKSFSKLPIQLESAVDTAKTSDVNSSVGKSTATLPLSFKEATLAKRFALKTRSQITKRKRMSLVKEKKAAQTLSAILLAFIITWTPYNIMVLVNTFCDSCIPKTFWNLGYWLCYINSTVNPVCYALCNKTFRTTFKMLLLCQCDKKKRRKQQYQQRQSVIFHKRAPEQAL
Chain of Cytochrome P450 3A4 (P08684 whole entry): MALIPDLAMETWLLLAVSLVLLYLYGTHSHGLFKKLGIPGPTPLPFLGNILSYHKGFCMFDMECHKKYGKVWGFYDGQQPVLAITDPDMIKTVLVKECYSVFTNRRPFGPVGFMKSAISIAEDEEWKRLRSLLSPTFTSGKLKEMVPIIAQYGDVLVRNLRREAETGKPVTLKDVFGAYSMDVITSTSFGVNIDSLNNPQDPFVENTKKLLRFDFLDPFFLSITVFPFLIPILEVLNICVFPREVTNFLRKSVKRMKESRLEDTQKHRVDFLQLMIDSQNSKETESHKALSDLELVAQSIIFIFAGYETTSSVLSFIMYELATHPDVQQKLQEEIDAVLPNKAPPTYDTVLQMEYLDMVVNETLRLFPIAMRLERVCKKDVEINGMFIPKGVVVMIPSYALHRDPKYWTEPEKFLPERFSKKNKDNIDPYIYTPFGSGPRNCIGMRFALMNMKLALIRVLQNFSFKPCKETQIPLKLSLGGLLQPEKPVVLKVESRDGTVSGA
Chain of Sodium-dependent noradrenaline transporter (P23975 whole entry): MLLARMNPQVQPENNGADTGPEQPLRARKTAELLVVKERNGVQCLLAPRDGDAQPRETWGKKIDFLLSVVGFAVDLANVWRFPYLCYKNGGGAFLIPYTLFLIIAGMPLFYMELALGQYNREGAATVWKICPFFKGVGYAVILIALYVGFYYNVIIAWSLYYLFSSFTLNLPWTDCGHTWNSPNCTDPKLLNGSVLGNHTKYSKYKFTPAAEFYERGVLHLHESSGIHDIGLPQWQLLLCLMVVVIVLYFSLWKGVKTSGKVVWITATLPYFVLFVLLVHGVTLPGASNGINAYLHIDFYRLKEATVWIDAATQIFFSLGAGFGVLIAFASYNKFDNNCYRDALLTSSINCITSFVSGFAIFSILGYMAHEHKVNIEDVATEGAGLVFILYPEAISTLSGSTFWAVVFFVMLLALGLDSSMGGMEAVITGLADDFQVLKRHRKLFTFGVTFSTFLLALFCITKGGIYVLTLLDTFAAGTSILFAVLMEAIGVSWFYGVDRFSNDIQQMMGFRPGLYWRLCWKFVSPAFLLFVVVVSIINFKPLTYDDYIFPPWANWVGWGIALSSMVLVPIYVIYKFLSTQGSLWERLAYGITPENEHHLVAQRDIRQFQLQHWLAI
Chain of Cytochrome P450 2C9 (P11712 whole entry): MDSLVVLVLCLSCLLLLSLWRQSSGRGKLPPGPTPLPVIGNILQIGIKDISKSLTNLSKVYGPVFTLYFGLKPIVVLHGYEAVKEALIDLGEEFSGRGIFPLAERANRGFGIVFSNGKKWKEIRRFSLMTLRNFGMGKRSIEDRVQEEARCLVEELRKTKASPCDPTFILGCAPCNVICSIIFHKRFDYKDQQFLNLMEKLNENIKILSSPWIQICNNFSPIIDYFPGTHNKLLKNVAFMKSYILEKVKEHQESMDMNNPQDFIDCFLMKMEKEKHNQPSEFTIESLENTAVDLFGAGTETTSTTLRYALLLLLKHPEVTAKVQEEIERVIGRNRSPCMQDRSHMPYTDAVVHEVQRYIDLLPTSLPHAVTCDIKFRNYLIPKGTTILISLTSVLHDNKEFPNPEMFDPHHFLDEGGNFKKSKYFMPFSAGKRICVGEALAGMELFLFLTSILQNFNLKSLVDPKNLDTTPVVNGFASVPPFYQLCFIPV
Chain of Cytochrome P450 2D6 (P10635 whole entry): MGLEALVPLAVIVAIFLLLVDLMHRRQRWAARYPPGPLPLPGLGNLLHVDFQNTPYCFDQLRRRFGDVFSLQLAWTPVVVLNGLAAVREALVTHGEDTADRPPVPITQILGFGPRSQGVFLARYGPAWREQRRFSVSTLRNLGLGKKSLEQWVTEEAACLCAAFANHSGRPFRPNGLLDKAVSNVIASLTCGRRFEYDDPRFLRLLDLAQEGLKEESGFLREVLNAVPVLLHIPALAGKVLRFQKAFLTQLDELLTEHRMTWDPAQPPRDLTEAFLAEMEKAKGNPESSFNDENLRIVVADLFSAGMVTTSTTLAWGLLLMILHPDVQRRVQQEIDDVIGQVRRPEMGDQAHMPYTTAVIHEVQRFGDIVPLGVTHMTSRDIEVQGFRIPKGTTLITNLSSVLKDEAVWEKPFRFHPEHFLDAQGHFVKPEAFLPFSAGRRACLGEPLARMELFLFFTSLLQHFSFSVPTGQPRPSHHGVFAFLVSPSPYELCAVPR
Chain of Nitric oxide synthase, inducible (P35228 whole entry): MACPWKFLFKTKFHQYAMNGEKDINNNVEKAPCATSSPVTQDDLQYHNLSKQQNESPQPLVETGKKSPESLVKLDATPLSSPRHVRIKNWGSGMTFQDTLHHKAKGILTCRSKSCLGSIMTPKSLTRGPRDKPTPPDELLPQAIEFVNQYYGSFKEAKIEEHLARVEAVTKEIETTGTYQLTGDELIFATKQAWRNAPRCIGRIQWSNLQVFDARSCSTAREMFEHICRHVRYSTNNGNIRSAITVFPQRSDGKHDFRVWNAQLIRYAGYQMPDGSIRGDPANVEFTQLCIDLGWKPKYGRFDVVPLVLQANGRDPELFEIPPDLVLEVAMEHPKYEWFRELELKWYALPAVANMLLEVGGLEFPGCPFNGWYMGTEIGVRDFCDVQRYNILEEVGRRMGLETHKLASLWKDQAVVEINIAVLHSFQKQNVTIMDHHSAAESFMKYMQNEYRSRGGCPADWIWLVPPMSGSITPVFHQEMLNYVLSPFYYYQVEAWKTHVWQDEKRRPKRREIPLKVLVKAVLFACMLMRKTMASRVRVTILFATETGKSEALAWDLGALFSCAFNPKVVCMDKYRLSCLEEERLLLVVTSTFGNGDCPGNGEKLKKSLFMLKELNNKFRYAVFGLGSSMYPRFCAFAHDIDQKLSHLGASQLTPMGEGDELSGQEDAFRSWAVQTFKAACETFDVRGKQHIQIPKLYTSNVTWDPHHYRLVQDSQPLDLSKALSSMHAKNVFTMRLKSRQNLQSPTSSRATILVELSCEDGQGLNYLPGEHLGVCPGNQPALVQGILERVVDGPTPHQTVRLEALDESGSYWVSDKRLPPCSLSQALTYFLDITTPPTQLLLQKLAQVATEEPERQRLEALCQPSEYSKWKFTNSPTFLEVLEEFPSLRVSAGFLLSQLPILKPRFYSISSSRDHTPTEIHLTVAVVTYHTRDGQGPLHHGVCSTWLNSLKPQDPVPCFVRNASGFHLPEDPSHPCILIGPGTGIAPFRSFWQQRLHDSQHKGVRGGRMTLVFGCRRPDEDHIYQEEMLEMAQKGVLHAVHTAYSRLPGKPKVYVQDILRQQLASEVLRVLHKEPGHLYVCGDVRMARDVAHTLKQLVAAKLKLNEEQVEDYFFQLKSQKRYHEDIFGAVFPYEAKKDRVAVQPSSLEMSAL
Chain of Mu-type opioid receptor (Homo sapiens) (P35372 whole entry): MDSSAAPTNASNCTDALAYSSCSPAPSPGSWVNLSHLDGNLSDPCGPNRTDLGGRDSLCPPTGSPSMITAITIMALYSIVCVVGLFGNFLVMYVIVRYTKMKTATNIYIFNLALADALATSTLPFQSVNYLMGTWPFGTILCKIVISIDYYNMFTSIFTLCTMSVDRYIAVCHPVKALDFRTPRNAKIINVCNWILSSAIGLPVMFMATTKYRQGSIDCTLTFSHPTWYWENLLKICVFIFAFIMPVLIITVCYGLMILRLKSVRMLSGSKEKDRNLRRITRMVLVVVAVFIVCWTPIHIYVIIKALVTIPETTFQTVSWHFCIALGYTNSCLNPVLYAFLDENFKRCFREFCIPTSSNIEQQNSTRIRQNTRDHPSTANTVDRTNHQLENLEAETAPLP

Take `CNC1CCCC(c2c[nH]c3ccc(NC(=N)c4cccs4)cc23)C1` (single isomer, unassigned; (+)): the inhibition (commonly the drop in the measured response relative to a control, in per cent) turned out to be 53% in [1]; 80% in [2]; 88% in series [3]; 61% in series [4]; 87% in [5]; 93% in series [6]. In series [7], the inhibition is 87%.

As for `CNC1CCCC(c2c[nH]c3ccc(NC(=N)c4cccs4)cc23)C1.Cl` (single isomer, unassigned; (+)), the Activity in the series with Rattus norvegicus [8] is reported as 96%; in series [9], “Non-toxic”; in [16], “Non-toxic”; in the series on Rattus norvegicus [17], 90%. The Stability entry (in the series on Hepatocyte [10]; in series [11]; in the series with Hepatocyte [13]; in the series on Hepatocyte [15]) was “Stable” throughout. Also, the half-inhibitory concentration (IC50) (usually the midpoint of a concentration-inhibition curve) against Cytochrome P450 2C19 is more than 100 µM; against Cytochrome P450 3A4, 100 µM; against Cytochrome P450 2D6 it was 5.14 µM; in series [12], 6.76 µM; at Cytochrome P450 1A2 it was “Not Active”; in series [14] it was 1 µM. At Cytochrome P450 2C9, the half-inhibitory concentration (IC50) result was “Not Active”.
